The record followed here is PMC9009525 (ACS synthetic biology, 2021).

This test deals with T7 Express LysY/I^q E. coli. Description: Induction test: growth. Type of test: cell-based, Escherichia coli. Conditions: 0.50 mM IPTG, LB with kan, 37 °C, OD600 over nine hours. The gist of the method: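 T7 Express LysY/Iq E. coli transformed with 80 ng pETh vector carrying oncocin or a negative control, each separately. After SOC recovery, cells were pelleted and resuspended in LB with 50 µg mL-1 kanamycin. This suspension seeded LB-kanamycin (1:100) containing 0 to 0.50 mM IPTG. Cultures were shaken at 250 rpm at 37 °C for nine hours, with OD600 read every 50 minutes.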

Ends that are not written are not given here.

Take “VDKPPYLPRPRPPRRIYNR-NH2 (C-terminus assumed) [oncocin]”: the “growth of oncocin-expressing E. coli upon induction (in words)” value was “nearly complete growth inhibition”.
